The text below walks through data of ChEMBL document CHEMBL1121513, “Separation of potent central and renal dopamine agonist activity in substituted 6-chloro-2,3,4,5-tetrahydro-7,8-dihydroxy-1-phenyl-1H-3-benzazepines” (J Med Chem, 1980).

The term EC50 denotes the concentration at which the effect is half-maximal. Read a low EC50 as an effect from little substance.

SMILES strings stand for the structures.

For assay [1], the species on record is Canis familiaris. Briefly: Potency was expressed as the average maximum cumulative dose required to decrease renal vascular resistance by 15%. It is filed as functional, Canis lupus familiaris. The method in brief:
(§1)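 Anesthetized dogs were surgically prepared for electromagnetic measurement of renal and iliac artery blood flow, carotid blood pressure, and ECG-triggered cardiometer heart rate. Drug was infused into an antecubital vein at cumulative, usually threefold increasing doses, 5 min per level. Renal vascular resistance was calculated as mean arterial pressure divided by mean blood flow, with a […] change needed for significance.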

For assay [2], the species on record is Rattus norvegicus. Briefly: Central dopaminergic activity was determined by testing compound for dopamine agonist activity mediated by adenylase cyclase in rat. It counts as functional, organism-based.
Assay [3] can be described thus: Renal vasodilator activity was measured between ED30, measure in iliac vascular resistance (IVR) test, and ED15 RVR. It counts as functional. The method in brief:
(§2)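 In anesthetized dogs with electromagnetic renal and iliac blood-flow probes, carotid pressure and ECG-triggered heart rate, drug was given as cumulative iv infusions rising about threefold every 5 min. Resistance was pressure divided by flow. Each ratio divides the dose giving a 30% IVR change, a 20% MABP rise or a 20% HR change by the RVR ED15.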

A short description of assay [4]: Renal vasodilator activity was measured between ED20, measure of mean arterial blood pressure (MABP) test, and ED15 RVR. It counts as functional. Put shortly:
as §2

Assay [5] can be described thus: Renal vasodilator activity was measured between ED20, heart rate (HR) test, and ED15 RVR. It is filed as functional. The method in brief:
as §2

Assay [6] concerns Canis familiaris. Briefly: Effective Dose (ED15) required to decrease renal vascular resistance by 15% in anesthetized dogs administered intravenously. It is filed as functional. As to conditions: Canis lupus familiaris, iv. The method in brief: as §1
The test system of assay [7] is Rattus norvegicus. Briefly: Central dopaminergic activity was determined by testing compound for its ability to produce contralateral rotation in lesioned rat after intracerebrally administration. It is filed as functional.
The subject of assay [8] is Rattus norvegicus. Kind of assay: Central dopaminergic activity was determined by testing compound for its ability to produce contralateral rotation in lesioned rat after ip administration. It counts as functional.
The subject of assay [9] is Canis familiaris. Kind of assay: Effective Dose (ED15) required to decrease renal vascular resistance by 15% in anesthetized dogs administered intravenously; d = increase in renal resistance were seen. As to conditions: Canis lupus familiaris. It is filed as functional, organism-based. The method in brief: as §1

As to `NCCc1ccc(O)c(O)c1` [DOPAMINE], the Average max in [1] came out at 36%. Further, the EC50 in [2] is 3500 nM. The Selectivity ratio came out at 56 in [3], 113 in assay [4] and 141 in [5]. For the same compound, the ED15 in assay [6] worked out at 2.7 µg/kg.

On to `Oc1cc2c(c(Cl)c1O)CCNCC2c1ccccc1` (configuration not stated), for which, in assay [1], the Average max was 39%. Moreover, the RD500 in assay [7] stood at 0.22 µg/rat; in [8] it was 300 µg/kg. Further, the ED15 in [6] amounted to 3.5 µg/kg.

In turn, `Oc1cc2c(cc1O)C(c1ccccc1)CNCC2` (configuration not stated) [SKF-38393] gave an Average max in assay [1] of 19%. Also, the response in assay [2] was half-maximal at 80 nM (EC50). The Selectivity ratio in assay [3] came out at 15; in assay [4] it was 10. Also, the RD500 in assay [7] worked out at 0.18 µg/rat; in assay [8], 700 µg/kg. This compound also came in with an ED15 in assay [6] of 31 µg/kg.

Regarding `Oc1ccc(C2CNCCc3cc(O)c(O)cc32)cc1` (configuration not stated), the EC50 in assay [2] came out at 500 nM. In addition, in assay [9], the ED15 entry is given as “Significant increases”.

With `Oc1ccc(C2CNCCc3c2cc(O)c(O)c3Cl)cc1` (configuration not stated) [FENOLDOPAM], the Average max in assay [1] worked out at 59%. The compound also registered an EC50 in [2] of 18 nM. The figures for the Selectivity ratio in [3], in assay [4] and in assay [5] were more than 6070, more than 6072 and more than 6072, respectively. In addition, the RD500 in assay [7] came out at 0.5 µg/rat; in assay [8], 10000 µg/kg. For the same compound, the ED15 in assay [6] came out at 0.3 µg/kg.
